# Assay results published in ChEMBL document CHEMBL1914430, “Synthesis of some new 1,3,5-trisubstituted pyrazolines bearing benzene sulfonamide as anticancer and anti-inflammatory agents” (Bioorg Med Chem Lett, 2011).
# Experiments:
# Type in all cases: functional
# Rattus norvegicus = test: Antiinflammatory activity in Wistar rat assessed as inhibition of carrageenan-induced hind paw edema at 20 mg/kg, po administered 30 mins before carrageenan challenge measured after 3 hrs by plethysmometer
# Procedure, shortened: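 Wistar rats of either sex, 150–175 g, fasted 16 h, n = 6 per group. Compound given orally at 20 mg/kg as a suspension in 1% CMC in water (10 mL/kg); controls got vehicle only. After 30 min, 0.1 mL of 1% carrageenan in saline was injected subplantar into the left hind paw. Paw volume was measured by plethysmometer at 0, 3 and 5 h. Inhibition = (1 − Vt/Vc) × 100, reported as mean ± SEM.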
# MCF7 = test: Anticancer activity against human MCF7 cells after 48 hrs; conditions: MCF7, 48 h
# Procedure, shortened: (§1)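 NCI Drug Evaluation Branch 60-cell-line screen across leukemia, melanoma, lung, colon, CNS, ovarian, renal, prostate and breast panels. The incubation period is 48 h. Parameters are derived from dose–response data: GI50 is the concentration giving 50% decrease in net growth, TGI is total growth inhibition, and LC50 is net 50% loss of initial cells. Values beyond the tested range are reported as greater or less than the maximum or minimum concentration.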
# T47D = test: Anticancer activity against human T47D cells after 48 hrs
# Procedure, shortened: (§2)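 NCI ~60 human tumour cell line panel with a 48 h incubation. GI50 is the concentration giving a 50% fall in net growth, TGI gives total growth inhibition, and LC50 gives a net 50% loss of initial cells. An effect not reached or exceeded is reported as greater or less than the highest or lowest concentration tested.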
# UO-31 = test: Anticancer activity against human UO31 cells after 48 hrs; conditions: UO-31, 48 h, read-out: LC50 (the source's name); procedure, shortened: as §2
# SK-MEL-5 = test: Anticancer activity against human SK-MEL-5 cells after 48 hrs; conditions: SK-MEL-5, 48 h
# Procedure, shortened: (§3)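 NCI 60-line panel protocol with a 48 h incubation. Per line: GI50 = concentration giving 50% decrease in net cell growth; TGI = total growth inhibition; LC50 = net 50% loss of initial cells. When the level was not reached or was exceeded, the value is given as greater or less than the highest or lowest concentration tested.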
# PC-3 = test: Anticancer activity against human PC3 cells after 48 hrs; conditions: PC-3, 48 h; procedure, shortened: as §3
# [1] = Anticancer activity against human Hs 578T cells after 48 hrs; procedure, shortened: as §1
# K562 = test: Anticancer activity against human K562 cells after 48 hrs; conditions: K562, 48 h; procedure, shortened: as §1
# SN12C = test: Anticancer activity against human SN12C cells after 48 hrs; procedure, shortened: as §3
# DU-145 = test: Anticancer activity against human DU145 cells after 48 hrs; conditions: DU-145, 48 h; procedure, shortened: as §1
# SF-539 = test: Anticancer activity against human SF539 cells after 48 hrs; conditions: SF-539, 48 h; procedure, shortened: as §3
# MDA-MB-468 = test: Anticancer activity against human MDA-MB-468 cells after 48 hrs; conditions: MDA-MB-468, 48 h; procedure, shortened: as §1
# Malme-3M = test: Anticancer activity against human MALME-3M cells after 48 hrs; procedure, shortened: as §1
# A549 = test: Anticancer activity against human A549 cells after 48 hrs; conditions: A549, 48 h; procedure, shortened: as §1
# U-251 = test: Anticancer activity against human U251 cells after 48 hrs; conditions: U-251, 48 h; procedure, shortened: as §2
# TK-10 = test: Anticancer activity against human TK10 cells after 48 hrs; conditions: TK-10, 48 h; procedure, shortened: as §2
# SR = test: Anticancer activity against human SR cells after 48 hrs; procedure, shortened: as §3
# HOP-92 = test: Anticancer activity against human HOP92 cells after 48 hrs; conditions: HOP-92, 48 h; procedure, shortened: as §1
# HCT-116 = test: Anticancer activity against human HCT116 cells after 48 hrs; conditions: HCT-116, 48 h; procedure, shortened: as §1
# 786-0 = test: Anticancer activity against human 786-0 cells after 48 hrs; conditions: 786-0, 48 h; procedure, shortened: as §1
# HCT-15 = test: Anticancer activity against human HCT15 cells after 48 hrs; conditions: HCT-15, 48 h; procedure, shortened: as §1
# HT-29 = test: Anticancer activity against human HT-29 cells after 48 hrs; conditions: HT-29, 48 h; procedure, shortened: as §1
# IGROV-1 = test: Anticancer activity against human IGROV1 cells after 48 hrs; conditions: IGROV-1, 48 h; procedure, shortened: as §1
# SF-295 = test: Anticancer activity against human SF295 cells after 48 hrs; conditions: SF-295, 48 h; procedure, shortened: as §3
# MDA-MB-231 = test: Anticancer activity against human MDA-MB-231 cells after 48 hrs; conditions: MDA-MB-231, 48 h; procedure, shortened: as §1
# EKVX = test: Anticancer activity against human EKVX cells after 48 hrs; procedure, shortened: as §1
# HCC 2998 = test: Anticancer activity against human HCC2998 cells after 48 hrs; conditions: HCC 2998, 48 h; procedure, shortened: as §1
# CCRF-CEM = test: Anticancer activity against human CCRF-CEM cells after 48 hrs; procedure, shortened: as §1
# NCI-H460 = test: Anticancer activity against human NCI-H460 cells after 48 hrs; conditions: NCI-H460, 48 h; procedure, shortened: as §3
# UACC-257 = test: Anticancer activity against human UACC257 cells after 48 hrs; conditions: UACC-257, 48 h; procedure, shortened: as §2
# [2] = read-out: LC50 (the source's name)
smiles,measurement,setting,value
Cc1cc(O)c(C2=NN(c3ccc(S(N)(=O)=O)cc3)C(c3ccccc3O)C2)cc1Cl (stereo unspecified),inhibition in vivo at 20 mg/kg,Rattus norvegicus,73.6%
same,GI50,MCF7,2.66 µM
same,LC50,MCF7,49.5 µM
same,TGI,MCF7,9.77 µM
same,GI50,T47D,3.18 µM
same,TGI,T47D,14.6 µM
same,CC50,T47D; [2],64.9 µM
same,CC50,UO-31,38.5 µM
same,GI50,SK-MEL-5,5.69 µM
same,LC50,SK-MEL-5,42.7 µM
same,TGI,SK-MEL-5,18.2 µM
same,GI50,PC-3,1.33 µM
same,TGI,PC-3,3.52 µM
same,CC50,PC-3; [2],9.33 µM
same,GI50,[1],4.64 µM
same,TGI,[1],22.5 µM
same,CC50,[1]; [2],> 100 µM
same,GI50,K562,2.56 µM
same,LC50 (concentration killing 50% of initial cells),K562,> 100 µM
same,TGI,K562,14.6 µM
same,GI50,SN12C,4.08 µM
same,LC50,SN12C,43.1 µM
same,TGI,SN12C,15.3 µM
same,GI50,DU-145,2.41 µM
same,LC50 (concentration causing net 50% loss of initial cells),DU-145,10.6 µM
same,TGI,DU-145,4.95 µM
same,GI50,SF-539,1.6 µM
same,LC50 (concentration causing net 50% loss of initial cells),SF-539,5.69 µM
same,TGI,SF-539,3.02 µM
same,GI50,MDA-MB-468,2.58 µM
same,TGI,MDA-MB-468,7.92 µM
same,CC50,MDA-MB-468; [2],37.6 µM
same,GI50,Malme-3M,2.72 µM
same,TGI,Malme-3M,7.34 µM
same,CC50,Malme-3M; [2],59.2 µM
same,GI50,A549,3.69 µM
same,LC50 (net 50% loss of initial cells),A549,60.5 µM
same,TGI,A549,15.5 µM
same,GI50,U-251,2.78 µM
same,TGI,U-251,7.76 µM
same,CC50,U-251; [2],26.9 µM
same,GI50,TK-10,3.3 µM
same,LC50,TK-10,27.2 µM
same,TGI,TK-10,6.85 µM
same,GI50,SR,2.22 µM
same,LC50 (concentration killing 50% of initial cells),SR,> 100 µM
same,TGI,SR,26.7 µM
same,GI50,HOP-92,1.46 µM
same,TGI,HOP-92,6.51 µM
same,CC50,HOP-92; [2],37.8 µM
same,GI50,HCT-116,1.66 µM
same,TGI,HCT-116,3.02 µM
same,CC50,HCT-116; [2],5.5 µM
same,GI50,786-0,2.23 µM
same,TGI,786-0,4.21 µM
same,CC50,786-0; [2],7.94 µM
same,GI50,HCT-15,3.64 µM
same,TGI,HCT-15,13.4 µM
same,CC50,HCT-15; [2],44.7 µM
same,GI50,HT-29,2.37 µM
same,TGI,HT-29,5.1 µM
same,CC50,HT-29; [2],12.9 µM
same,GI50,IGROV-1,1.63 µM
same,LC50 (net 50% loss of initial cells),IGROV-1,37.4 µM
same,TGI,IGROV-1,11.2 µM
same,GI50,SF-295,1.66 µM
same,LC50 (concentration giving net 50% loss of initial cells),SF-295,8.09 µM
same,TGI,SF-295,3.67 µM
same,GI50,MDA-MB-231,2.3 µM
same,TGI,MDA-MB-231,6.69 µM
same,CC50,MDA-MB-231; [2],29.5 µM
same,GI50,EKVX,1.99 µM
same,TGI,EKVX,7.16 µM
same,CC50,EKVX; [2],39.7 µM
same,GI50,HCC 2998,2.13 µM
same,LC50 (net 50% loss of initial cells),HCC 2998,8.74 µM
same,TGI,HCC 2998,4.31 µM
same,GI50,CCRF-CEM,4.17 µM
same,LC50 (concentration causing net 50% loss of initial cells),CCRF-CEM,> 100 µM
same,TGI,CCRF-CEM,> 100 µM
same,GI50,NCI-H460,2.06 µM
same,LC50 (50% lethal concentration),NCI-H460,9.4 µM
same,TGI,NCI-H460,4.48 µM
same,GI50,UACC-257,6.92 µM
same,LC50,UACC-257,59 µM
same,TGI,UACC-257,22.1 µM
